Series [1] in a line: folding enthalpy; higher = less favourable; fluorescence melt of hairpins on a sequencing array, two-state fit. The settings on record: sodium 0.088 M. The method, boiled down: (§1)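 In 50 mM Na-HEPES pH 8.0 containing 25 mM NaCl, hairpins from the library on a sequenced MiSeq flow cell were imaged for Cy3 fluorescence at 2.5 °C steps up to 60 °C, with Cy3 and quencher oligos annealed. After normalisation to pre-quench Cy3 and to control constructs, two-state fits with bootstrapping gave melting temperature and folding enthalpy. Four replicates were combined by inverse-variance weighting, and fitted temperatures were shifted up by 9.35 °C to match UV melts.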

The nature of series [2]: melting temperature; fluorescence melt of hairpins on a sequencing array, two-state fit, raised by 9.35 °C to match UV melts. To be noted: sodium 0.088 M. The method, boiled down: as §1

Take GATCTGGCCCCAGATC ((((((....)))))): the folding enthalpy in series [1] is -49.3 kcal/mol. Moreover, the Tm in series [2] turned out to be 52.9 °C.

With GATCTGGCCTCAGATC ((((((....)))))), the folding enthalpy in series [1] is -41.7 kcal/mol. Further, in series [2], the Tm is 51.7 °C.

GATCTGGCTCCAGATC ((((((....)))))): the folding enthalpy in series [1] is -39.4 kcal/mol. For the same sequence, the Tm in series [2] was determined as 53.1 °C.

Regarding GATCTGGGAAACCGGATC ((((.((....)).)))), the folding enthalpy in series [1] is -44.8 kcal/mol. Further, the Tm in series [2] came to 49.8 °C.

GATCTGGGACCAGATC ((((((....)))))): the folding enthalpy in series [1] was -43.4 kcal/mol. In addition, the Tm in series [2] was found to be 54.7 °C.

For the sequence GATCTGGGGACAGATC ((((((....)))))), the folding enthalpy in series [1] was -31.4 kcal/mol. The Tm in series [2] turned out to be 54.3 °C.

Regarding GATCTGGGGCAGATC ((((((...)))))), the folding enthalpy in series [1] is -29.4 kcal/mol. Further, the Tm in series [2] came to 46.5 °C.

GATCTGGGGCCAGATC ((((((....)))))): the folding enthalpy in series [1] was -47.6 kcal/mol. Besides, in series [2], the Tm amounted to 50.5 °C.

As for GATCTGGGTCCAGATC ((((((....)))))), the folding enthalpy in series [1] was -42.5 kcal/mol. The Tm in series [2] stood at 52.7 °C.

Regarding GATCTGGTCCAGATC ((((((...)))))), the folding enthalpy in series [1] is -33.4 kcal/mol. For the same sequence, the Tm in series [2] worked out at 50.8 °C.

Consider GATCTGGTCCCAGATC ((((((....)))))), for which, in series [1], the folding enthalpy is -39.6 kcal/mol. Also, the Tm in series [2] was 54.1 °C.

Turning to GATCTGGTCGCAGATC ((((((....)))))), in series [1], the folding enthalpy was -24.9 kcal/mol. In series [2], the Tm was 52.4 °C.

GATCTGGTGGCAGATC ((((((....)))))): the folding enthalpy in series [1] is -33.9 kcal/mol. Also, the Tm in series [2] was 50.1 °C.

As to GATCTGGTTACAGATC ((((((....)))))), the folding enthalpy in series [1] was -40.1 kcal/mol. Further, the Tm in series [2] was 59.1 °C.

Turning to GATCTGTAATCAGATC ((((((....)))))), the folding enthalpy in series [1] was -37.6 kcal/mol. In addition, the Tm in series [2] was 48.2 °C.

With GATCTGTACCCAGATC ((((((....)))))), the folding enthalpy in series [1] is -36.4 kcal/mol. Besides, the Tm in series [2] turned out to be 47.5 °C.

For GATCTGTAGGCAGATC ((((((....)))))), the folding enthalpy in series [1] is -45 kcal/mol. For the same sequence, the Tm in series [2] amounted to 51.9 °C.

For the sequence GATCTGTATACAGATC ((((((....)))))), the folding enthalpy in series [1] was -40.8 kcal/mol. Also, the Tm in series [2] is 54.3 °C.

On to GATCTGTATCCAGATC ((((((....)))))), for which the folding enthalpy in series [1] is -40.3 kcal/mol. The Tm in series [2] came to 47.4 °C.

For the sequence GATCTGTATTCAGATC ((((((....)))))), the folding enthalpy in series [1] is -36.3 kcal/mol. Moreover, in series [2], the Tm is 50.4 °C.

Take GATCTGTCACAGATC ((((((...)))))): the folding enthalpy in series [1] was -36.2 kcal/mol. In series [2], the Tm came to 50.6 °C.

Take GATCTGTCCCCAGATC ((((((....)))))): the folding enthalpy in series [1] was -37.5 kcal/mol. Moreover, the Tm in series [2] came to 47.9 °C.

For the sequence GATCTGTCCGCAGATC ((((((....)))))), the folding enthalpy in series [1] was -43.6 kcal/mol. Moreover, in series [2], the Tm is 52.9 °C.

In the case of GATCTGTCCTCAGATC ((((((....)))))), in series [1], the folding enthalpy was -46.8 kcal/mol. For the same sequence, in series [2], the Tm was 51 °C.

Consider GATCTGTCGCCAGATC ((((((....)))))), for which the folding enthalpy in series [1] was -37.6 kcal/mol. Moreover, in series [2], the Tm turned out to be 50.1 °C.

Take GATCTGTCTTCAGATC ((((((....)))))): the folding enthalpy in series [1] was -38.7 kcal/mol. Moreover, in series [2], the Tm turned out to be 51.4 °C.

As for GATCTGTGAGCAGATC ((((((....)))))), the folding enthalpy in series [1] was -40 kcal/mol. For the same sequence, the Tm in series [2] came out at 55 °C.

Consider GATCTGTGGCCAGATC ((((((....)))))), for which the folding enthalpy in series [1] was -33.9 kcal/mol. Besides, in series [2], the Tm was determined as 50.4 °C.

Regarding GATCTGTTATCAGATC ((((((....)))))), in series [1], the folding enthalpy is -39.8 kcal/mol. Besides, the Tm in series [2] turned out to be 50.7 °C.

As to GATCTGTTCTCAGATC ((((((....)))))), the folding enthalpy in series [1] was -41.3 kcal/mol. Also, the Tm in series [2] is 51.5 °C.

As for GATCTTAACTAAGATC ((((((....)))))), the folding enthalpy in series [1] was -32.5 kcal/mol. Moreover, the Tm in series [2] was 44 °C.

On to GATCTTAATAAAGATC ((((((....)))))), for which the folding enthalpy in series [1] was -28.5 kcal/mol. Further, in series [2], the Tm came to 40.9 °C.

As for GATCTTAATGAAGATC ((((((....)))))), in series [1], the folding enthalpy was -27.5 kcal/mol. In addition, in series [2], the Tm came out at 39.5 °C.

Consider GATCTTAGCAAAGATC ((((((....)))))), for which the folding enthalpy in series [1] was -30.9 kcal/mol. For the same sequence, the Tm in series [2] turned out to be 42.4 °C.

Take GATCTTAGCTAAGATC ((((((....)))))): the folding enthalpy in series [1] is -43.9 kcal/mol. In addition, the Tm in series [2] was 48.5 °C.

Regarding GATCTTAGTCAAGATC ((((((....)))))), the folding enthalpy in series [1] was -31.4 kcal/mol. Moreover, the Tm in series [2] amounted to 42.2 °C.

Take GATCTTATATAAGATC ((((((....)))))): in series [1], the folding enthalpy was -34.1 kcal/mol. For the same sequence, the Tm in series [2] amounted to 44.9 °C.

As to GATCTTATCAAGATC ((((((...)))))), in series [1], the folding enthalpy is -29.7 kcal/mol. Besides, the Tm in series [2] came out at 46 °C.
